The values below come from ChEMBL document CHEMBL3865784 (Eur J Med Chem, 2016).

Series [1] is described as follows: Cytotoxicity against NQO1-deficient human PBMC assessed as reduction in cell viability after 72 hrs by MTT assay. Type of series: toxicity, cell-based. Particulars: for IC50: pbmc. (Formazan colour is commonly taken as a measure of viable cells.)
Series [2] in a line: Cytotoxicity against human SF295 cells overexpressing NQO1 assessed as reduction in cell viability after 72 hrs by MTT assay. Type of series: functional, cell-based. Conditions: SF-295, 72 h.
The nature of series [3]: Cytotoxicity against human PC3 cells overexpressing NQO1 assessed as reduction in cell viability after 72 hrs by MTT assay. The format is functional, cell-based. Particulars: PC-3, 72 h.
A short description of series [4]: Cytotoxicity against human HCT116 cells expressing NQO1 assessed as reduction in cell viability after 72 hrs by MTT assay. Type of series: functional, cell-based. Particulars: HCT-116, 72 h. The method in brief: (§1)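 Cancer lines from NCI, grown in RPMI 1640 with 10% FBS, 2 mM L-glutamine, penicillin/streptomycin, 37 °C, 5% CO2; seeded 0.1 × 10^6 cells/well (HL-60) or 0.7 × 10^5 cells/well (solid tumours). Compounds in DMSO, final 0.1% v/v; DMSO vehicle as negative control.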

A short description of series [5]: Cytotoxicity against NQO1-deficient human HL60 cells assessed as reduction in cell viability after 72 hrs by MTT assay. The format is functional, cell-based. Conditions: HL-60, 72 h. The method, boiled down:
as §1

Series [6] in a line: Cytotoxicity against human OVCAR8 cells overexpressing NQO1 assessed as reduction in cell viability after 72 hrs by MTT assay. Type of series: functional, cell-based. Particulars: OVCAR-8, 72 h. The method, boiled down:
as §1

Series [7] is described as follows: Cytotoxicity against human MDA-MB-435 cells overexpressing NQO1 assessed as reduction in cell viability after 72 hrs by MTT assay. Particulars: MDA-MB-435, 72 h. Type of series: functional, cell-based. The method, boiled down:
as §1

The species named for a further series is Mus musculus. The series is described as follows: Cytotoxicity against NQO1-deficient mouse L929 cells assessed as reduction in cell viability after 72 hrs by MTT assay. Conditions: l929. The format is toxicity, cell-based.
Series [8] can be described thus: Cytotoxicity against NQO1-deficient chinese hamster V79 cells assessed as reduction in cell viability after 72 hrs by MTT assay. Type of series: toxicity, cell-based, Cricetulus griseus. Conditions: v79.
In series [9] the test system is L929. Put plainly: Selectivity index, ratio of IC50 for NQO1-deficient mouse L929 cells to IC50 for NQO1-deficient human HL60 cells. The format is functional. The method in brief:
(§2)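 Selectivity index is IC50 in the normal cells divided by IC50 in the cancer line. Normal cells: V79 and L929 in DMEM, PBMC in RPMI with phytohaemagglutinin. Cancer lines in RPMI with 10% FBS, seeded at 0.1 × 10^6 (HL-60) or 0.7 × 10^5 cells/well (solid tumors). Absorbance 550 nm; nonlinear regression.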

In series [10] the test system is HL-60. Put plainly: Selectivity index, ratio of IC50 for NQO1-deficient chinese hamster V79 cells to IC50 for NQO1-deficient human HL60 cells. The format is functional. The method, boiled down: as §2
Series [11] concerns SF-295. The series is described as follows: Selectivity index, ratio of IC50 for NQO1-deficient human PBMC to IC50 for human SF295 cells overexpressing NQO1. The method in brief: as §2
For another series, the system named is OVCAR-8. The series is described as follows: Selectivity index, ratio of IC50 for NQO1-deficient human PBMC to IC50 for human OVCAR8 cells overexpressing NQO1. The method, boiled down:
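Selectivity index is IC50 in the normal cells divided by IC50 in the cancer line. All IC50s come from 72 h MTT assays. Normal cells: V79 and L929 in DMEM, PBMC in RPMI with phytohaemagglutinin. Cancer lines in RPMI with 10% FBS, seeded at 0.1 × 10^6 (HL-60) or 0.7 × 10^5 cells/well (solid tumors). Absorbance 550 nm; nonlinear regression.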

Series [12] concerns SF-295. Put plainly: Selectivity index, ratio of IC50 for NQO1-deficient chinese hamster V79 cells to IC50 for human SF295 cells overexpressing NQO1. The method, boiled down: as §2
Series [13] relates to HL-60. Put plainly: Selectivity index, ratio of IC50 for NQO1-deficient human PBMC to IC50 for NQO1-deficient human HL60 cells. The method, boiled down:
as §2

The test system of series [14] is L929. The series is described as follows: Selectivity index, ratio of IC50 for NQO1-deficient mouse L929 cells to IC50 for human OVCAR8 cells overexpressing NQO1. The method in brief:
as §2

Series [15] relates to L929. Put plainly: Selectivity index, ratio of IC50 for NQO1-deficient mouse L929 cells to IC50 for human SF295 cells overexpressing NQO1. The method, boiled down:
as §2

Series [16] is described as follows: Selectivity index, ratio of IC50 for NQO1-deficient human PBMC to IC50 for human MDA-MB-435 cells overexpressing NQO1. The method in brief: as §2
Series [17] concerns V79. Put plainly: Selectivity index, ratio of IC50 for NQO1-deficient chinese hamster V79 cells to IC50 for human MDA-MB-435 cells overexpressing NQO1. The method in brief: as §2
Series [18] relates to L929. The series is described as follows: Selectivity index, ratio of IC50 for NQO1-deficient mouse L929 cells to IC50 for human MDA-MB-435 cells overexpressing NQO1. The method, boiled down:
as §2

The subject of another series is PC-3. The series is described as follows: Selectivity index, ratio of IC50 for NQO1-deficient human PBMC to IC50 for human PC3 cells overexpressing NQO1. The method in brief:
as §2

For series [19], the system named is L929. The series is described as follows: Selectivity index, ratio of IC50 for NQO1-deficient mouse L929 cells to IC50 for human PC3 cells overexpressing NQO1. The method, boiled down:
as §2

Series [20] relates to V79. The series is described as follows: Selectivity index, ratio of IC50 for NQO1-deficient chinese hamster V79 cells to IC50 for human PC3 cells overexpressing NQO1. The method, boiled down: as §2

As usually defined, the IC50 is the concentration that inhibits the measured activity by half.

As for `CC1(C)CC(n2cc(C[Se]c3ccccc3)nn2)C2=C(O1)C(=O)c1ccccc1C2=O` (stereo unspecified), the concentration for half-maximal inhibition (IC50) amounted to 4.45 µM in series [1]; 4.2 µM in series [2]; 3.89 µM in series [3]; 2.24 µM in series [4]; 5.46 µM in series [5]; 2.55 µM in [6].

As to `O=C1C2=C(C(=O)c3ccccc31)[C@H](c1ccccc1)[C@@H](n1cc(C[Se]c3ccccc3)nn1)CO2`, the IC50 is 5.58 µM in [2]; 6.82 µM in [7]; 7.16 µM in the series filed under Mus musculus; 7.79 µM in series [3]; 7.22 µM in series [4]; 6.74 µM in series [8]. Besides, in [5], the IC50 stood at 8.26 µM.

Consider `CC1(C)CCC2=C(O1)c1ccccc1C(=O)C2=O` [LAPACHONE], for which the IC50 in series [1] was greater than 20.6 µM; in series [2] it was 0.95 µM; in series [7], 0.25 µM; in series [4], 0.87 µM.

On to `CC1(C)CC(N=[N+]=[N-])C2=C(O1)C(=O)c1ccccc1C2=O` (stereo unspecified), for which the “Ratio IC50” value is 2.4 in the series on L929 [9]; 2.2 in the series with HL-60 [10]; 2.9 in the series on SF-295 [11]; 4.1 in the series with OVCAR-8; 1.7 with SF-295 [12]; 3.6 in the series on HL-60 [13]. The “Ratio IC50” value with L929 [14] was determined as 2.7; in the series on L929 [15], 2. Also, the IC50 amounted to 6.11 µM in [1]; 2.72 µM in [7]; 4.13 µM in the series filed under Mus musculus; 2.15 µM in [3]; 2.96 µM in series [4]; 3.67 µM in series [8]. The IC50 amounted to 1.66 µM in [5] and 1.48 µM in [6].

As to `CC1(C)OC2=C(C(=O)c3ccccc3C2=O)C1n1cc(C[Se]c2ccccc2)nn1` (stereo unspecified), the 50% inhibitory concentration (IC50) stood at 3.23 µM in series [1]; 2.65 µM in series [2]; 2.15 µM in [7]; 3.77 µM in the series listed under Mus musculus; 2.95 µM in series [3]; 2.54 µM in series [4]. The IC50 in series [8] stood at 4.03 µM; in series [5], 1.59 µM; in [6] it was 2.8 µM.

For the compound `[N-]=[N+]=NC1=CC(=O)c2ccccc2C1=O`, the IC50 in series [1] came to 8.64 µM; in [2], 3.41 µM; in [7], 2.36 µM; in the series listed under Mus musculus it was 5.17 µM; in [3], 2.16 µM; in [4] it was 4.27 µM. The IC50 in series [8] stood at 5.77 µM; in series [6], 3.51 µM.

For `O=C1C=C(n2cc(C[Se]c3ccccc3)nn2)C(=O)c2ccccc21`, the IC50 (in series [1]; in series [2]; in series [7]; in the series listed under Mus musculus; in [3]; in series [4]) was greater than 12.7 µM in each case. The IC50 in series [8], in series [5] and in [6] was greater than 12.7 µM each time.

With `C#Cc1cccc(NC2C3=C(OC2(C)C)C(=O)c2ccccc2C3=O)c1` (stereo unspecified), the IC50 was 6.46 µM in series [1]; greater than 14.6 µM in series [2]; 3.93 µM in series [7]; 5.15 µM in [3]; 4.6 µM in series [4]; 6.06 µM in [8]. The IC50 was determined as 2.59 µM in [5] and 7.13 µM in series [6].

`O=C1C(Cl)=C(NCc2cn(C[Se]c3ccccc3)nn2)C(=O)c2ccccc21`: the IC50 in [1] was 6.34 µM; in series [2] it was 2.93 µM; in series [7], 2.01 µM; in the series listed under Mus musculus, 3.43 µM; in [3], 2.25 µM; in [4] it was 3.25 µM. The concentration for half-maximal inhibition (IC50) was 2.51 µM in series [8] and 2.58 µM in series [6].

With `CC1(C)CC(Nc2cccc(-c3cn(C[Se]c4ccccc4)nn3)c2)C2=C(O1)C(=O)c1ccccc1C2=O` (stereo unspecified), the “Ratio IC50” value amounted to 1.6 in the series on L929 [9]; 1.8 with HL-60 [10]; 2.8 in series [16]; 1.9 with SF-295 [12]; 2 with HL-60 [13]; 2.4 in the series with V79 [17]. The “Ratio IC50” value in the series on L929 [18] is 2.2; in the series on L929 [15], 1.7. Moreover, the IC50 amounted to 4.16 µM in series [1]; 1.88 µM in [2]; 1.49 µM in series [7]; 3.3 µM in the series listed under Mus musculus; 2.6 µM in [3]; 4.9 µM in series [4]. Further, the IC50 in series [8] came to 3.65 µM; in series [5] it was 2 µM; in series [6], 3.09 µM.

In the case of `CC1(C)OC2=C(C(=O)C(=O)c3ccccc32)C1N=[N+]=[N-]` (stereo unspecified), the IC50 came out at 2.67 µM in the series filed under Mus musculus; 1.74 µM in series [3]; 0.89 µM in series [4]; 3.27 µM in series [8]; 1.34 µM in series [6].

Take `C#Cc1cccc(NC2CC(C)(C)OC3=C2C(=O)c2ccccc2C3=O)c1` (stereo unspecified): the IC50 (in series [1]; in [2]; in series [7]; in the series filed under Mus musculus; in series [3]; in series [4]) was greater than 14 µM in each case. The 50% inhibitory concentration (IC50) in series [8], in series [5] and in series [6] was greater than 14 µM each time.

Consider `CC1(C)OC2=C(C(=O)C(=O)c3ccccc32)C(N=[N+]=[N-])[C@@H]1Br` (stereo partly specified), for which the “Ratio IC50” value in the series with L929 [9] is on record as 1.4; in the series on HL-60 [10] it was 1.6; in series [16], 2.3; with SF-295 [11] it was 1.8; in the series on PC-3 it was 2.1; in the series on HL-60 [13], 2.5. The “Ratio IC50” value is on record as 1.2 in the series on L929 [19]; 1.5 in the series with V79 [17]; 1.3 in the series on L929 [18]; 1.4 in the series with V79 [20]; 1 with L929 [15]. For the same compound, the IC50 at 72 h in [1] (human) amounted to 3.58 µM. Moreover, the half-maximal inhibitory concentration (IC50) stood at 1.54 µM in series [7]; 2.04 µM in the series filed under Mus musculus; 1.68 µM in [3]; 2.48 µM in series [4]; 2.4 µM in series [8]; 2.24 µM in [6].

For the compound `O=C1C2=C(C(=O)c3ccccc31)[C@H](c1cccc3ccccc13)[C@@H](n1cc(C[Se]c3ccccc3)nn1)CO2`, the IC50 (in [1]; in series [2]; in series [7]; in the series filed under Mus musculus; in series [3]; in series [4]) was greater than 8.67 µM throughout. For the same compound, the IC50 in series [8], in series [5] and in series [6] was greater than 8.67 µM throughout.

With `CC1(C)OC2=C(C(=O)c3ccccc3C2=O)C1N=[N+]=[N-]` (stereo unspecified), the IC50 was determined as 3.16 µM in series [1]; 3.04 µM in [2]; 2.52 µM in series [7]; 3.68 µM in the series filed under Mus musculus; 4.09 µM in series [3]; 3.3 µM in series [4]. Moreover, the IC50 in series [5] was 2.23 µM; in [6] it was 3.53 µM.
